Experimental data from ChEMBL document CHEMBL3102812 (J Med Chem, 2013).
Active and inactive are the calls of the source. The calls are words filed in the database; no cut-off is given here.

Experiments:
[1] = tested on: Trypanosoma cruzi; experiment: Antitrypanosomal activity against Trypanosoma cruzi Tulahuen 6 infected in Swiss mouse assessed as mouse survival at 100 mg/kg, po qd administered on day 8 post-infection for 20 days followed by 10 days non-treatment period followed by three cycles of immunosuppression measured on day 58 post-infection by microscopic analysis; format: functional, organism-based; design: dose 100 mg/kg
[2] = tested on: Trypanosoma cruzi; experiment: Antitrypanosomal activity against Trypanosoma cruzi Tulahuen 6 infected in Swiss mouse assessed as mouse survival at 100 mg/kg, po qd administered on day 8 post-infection measured on same day by microscopic analysis; format: functional, organism-based; design: dose 100 mg/kg
[3] = tested on: Mus musculus; experiment: Toxicity in Swiss mouse at 20 mg/kg, po; conditions: in vivo
[4] = tested on: Trypanosoma cruzi; experiment: Antitrypanosomal activity against Trypanosoma cruzi Tulahuen 6 infected in Swiss mouse assessed as reduction in blood parasitemia at 20 mg/kg, po qd administered on day 8 post-infection for 10 days by microscopic analysis; format: functional, organism-based; design: dose 20 mg/kg
Procedure, shortened: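 Infected Swiss mice dosed orally at 20 mg/kg once daily for up to 10 days starting day 8 pi; blood parasitemia followed by microscopy throughout dosing, scored as cleared or not during the dosing period.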

[5] = Plasma concentration in Swiss mouse at 20 mg/kg, po after 24 hrs by LC/MS analysis
[6] = Plasma concentration in Swiss mouse at 20 mg/kg, po after 0.5 hrs by LC/MS analysis
[7] = tested on: Trypanosoma cruzi; experiment: Antitrypanosomal activity against Trypanosoma cruzi Tulahuen 6 amastigotes infected in rat L6 cells after 96 hrs by colorimetric method; format: functional, organism-based; conditions: Tulahuen 6, L6, 96 h

concentration at 24 h [5] | concentration at 0.5 h [6] | IC50 [7] | Structure (SMILES) | Activity [1] | Activity [2] | Activity [3] | Activity [4]
 |  |  | O=C(Cn1ccnc1[N+](=O)[O-])NCc1ccccc1 | inactive | Active |  | 
1 nM | 3260 nM | 61 nM | CC(C)(C)NC(=O)N1CCC(NC(c2ccc(C(F)(F)F)cc2)c2cccnc2)CC1 (configuration not stated) |  |  | Non-toxic | inactive
